SKKanGAS inh: S. pyogenes SKKanGAS growth inhibitors in kanamycin, primary screen, streptokinase expression inhibitor project, SKKanGAS strain, BacTiter-Glo luminescence. inhibition, % at 7.5 µM. hit rate 1.3% among 300,000. AID 1662, 2009. 6 h;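 active means mean replicate score, as percent of positive control median, at least 50; inconclusive means mean below 50 but one replicate at or above 50; inactive means mean and every replicate below 50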;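 further: strain carries kanamycin resistance gene driven by streptokinase promoter and grows in 40 µg/ml kanamycin; loss of luminescence reflects streptokinase promoter inhibition or plain growth inhibition; 0% = median of DMSO wells and 100% = positive control at its reference dose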
T cruzi inh: inhibitors of intracellular T. cruzi growth, primary screen, luminescence, NIH3T3 host cells; inhibition, % (no concentration beside the values); T. cruzi beta-gal in NIH3T3, 90 h; AID 1885, 2009; hit rate 1.4% among 300,000;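 active means mean inhibition across valid replicates above about 55%, limit read from the data; inconclusive means mean below that limit but half or more replicates reach it; inactive means mean below it, under half of replicates reach it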;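 further: signal also drops with host cell toxicity which is not excluded here; 0% = plate median of DMSO wells and 100% = zero luminescence signal; higher percent means less beta-gal luminescence so fewer parasites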
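System: Mouse NIH/3T3 fibroblasts infected with β-gal-expressing T. cruzi Tulahuen C4 | Quantity: NIH/3T3 cells, 5,000 per well | Reagent: 5000 reporter trypomastigotes per well | Dosing: Compound pinned at 50 nL/well, DMSO | Schedule: 3 h host attachment, then at least 90 h co-culture | Detection: GalScreen luminescence, 60 min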
Beta apoptosis: inhibitors of cytokine-induced beta cell apoptosis, primary screen, luminescence. INS-1E cytokine-induced death, ATP luminescence, 48 h; percent of positive-control rescue, neutral wells zero. protection from apoptosis, % (test concentration not listed). hit rate 0.8% among 300,000;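 active means Every replicate reaches about 75%, or at least half do and their mean reaches it too, limit read from the data; inconclusive means At least half of replicates reach the limit but their mean does not; inactive means Under half of replicates reach the limit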;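 further: 0% = cytokine-treated negative control wells and 100% = positive control rescue; higher means more ATP so stronger rescue from cytokine killing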
Calb FLC: C. albicans growth inhibition with fluconazole, primary screen, CaCi-2 strain, Alamar Blue fluorescence | growth inhibition, % (concentration not given with the values) | hit rate 0.57% among 300,000 | C. albicans CaCi-2 (fluconazole-resistant clinical isolate) + fluconazole, 48 h;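 active means growth inhibition above about 58% in most replicates, limit read from the data, passing the limit was not always enough; inconclusive means exactly half the replicates above a set limit; inactive means most replicates below a set limit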;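 further: all wells also contain fluconazole at 8 µg/ml as a sub-toxic cotreatment; 0% = median of DMSO wells and 100% = median of geldanamycin control wells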
Mdm2-MdmX inh: inhibitors of human Mdm2-MdmX association, primary screen, cell-based, luminescence, split luciferase, SaOS-2, uHTS; inhibition, % at 8 µM; hit rate 3% among 330,000; SaOS-2 split-luciferase Mdm2/MdmX complementation; Protein Mdm4 (Homo sapiens) + E3 ubiquitin-protein ligase Mdm2 (Homo sapiens), …;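 active means inhibition of at least 50% at 8 µM in the primary screen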
Target sequence (O15151 whole entry, looked up): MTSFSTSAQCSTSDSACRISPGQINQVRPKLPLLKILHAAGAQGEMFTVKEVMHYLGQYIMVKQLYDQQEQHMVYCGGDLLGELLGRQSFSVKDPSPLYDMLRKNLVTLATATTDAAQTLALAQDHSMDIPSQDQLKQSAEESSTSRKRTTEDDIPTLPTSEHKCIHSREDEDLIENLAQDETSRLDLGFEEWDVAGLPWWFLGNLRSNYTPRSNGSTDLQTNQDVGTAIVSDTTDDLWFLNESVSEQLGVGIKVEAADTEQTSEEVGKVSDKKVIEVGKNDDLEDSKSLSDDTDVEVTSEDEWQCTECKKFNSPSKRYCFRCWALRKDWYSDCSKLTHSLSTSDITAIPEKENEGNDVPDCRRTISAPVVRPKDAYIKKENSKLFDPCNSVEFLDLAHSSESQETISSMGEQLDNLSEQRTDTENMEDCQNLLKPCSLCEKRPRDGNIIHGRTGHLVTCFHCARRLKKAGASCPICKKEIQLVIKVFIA
Target sequence (Q00987 whole entry, looked up): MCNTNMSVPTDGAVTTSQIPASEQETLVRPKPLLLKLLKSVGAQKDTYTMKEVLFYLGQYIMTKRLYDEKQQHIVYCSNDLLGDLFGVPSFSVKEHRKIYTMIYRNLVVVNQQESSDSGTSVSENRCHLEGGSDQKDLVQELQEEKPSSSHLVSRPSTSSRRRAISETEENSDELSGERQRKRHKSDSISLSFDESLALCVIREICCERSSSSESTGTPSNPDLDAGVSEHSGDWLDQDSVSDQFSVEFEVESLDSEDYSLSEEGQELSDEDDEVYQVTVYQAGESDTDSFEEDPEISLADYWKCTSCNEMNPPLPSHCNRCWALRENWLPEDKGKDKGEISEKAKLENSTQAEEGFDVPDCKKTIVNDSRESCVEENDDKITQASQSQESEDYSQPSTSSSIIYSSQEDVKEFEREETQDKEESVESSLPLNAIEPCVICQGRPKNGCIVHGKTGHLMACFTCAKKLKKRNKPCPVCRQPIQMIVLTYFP
CSC inhib: cancer stem cell viability inhibitors, primary screen, luminescence | cancer stem cell-like cells viability | inhibition, % at 7.5 µM | hit rate 1.1% among 300,000 | AID 2717, 2010; in the data active means inhibition above about 75%; inconclusive means no clear call, values can overlap the other calls; tested in HMLE shEcad cells
Mdm2-MdmX conf: Mdm2-MdmX complex disruptors, retested hits, confirmation, luminescence, single concentration; hit rate 55% among 10,000; shares compounds with Mdm2-MdmX inh; inhibition, % at 8 µM; Mdm2-MdmX binding, luminescent assay; in the data active means inhibition above about 40%
Full FLuc ctr: full-length luciferase signal inhibition, confirmation, counter-screen for Mdm2/MdmX interaction inhibitor project, cell-based, single concentration, SaOS-2; shares compounds with Mdm2-MdmX inh; SaOS-2 full-length luciferase counterscreen, luminescence; inhibition, % at 8 µM; hit rate 77% among 6,200; AID 504607, 2011;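 active means mean inhibition at 8 µM reaching about 37%, which flags the compound as non-specific, limit read from the data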;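 further: p53-null SaOS-2 cells with luciferase driven by a doxycycline-inducible promoter; compound on cells about two nights before reading with doxycycline added after day one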
Numbers without * were called inactive; u = inconclusive; x = not tested or not shown. This is a sample that favours compounds with a hit; in the whole collection about 5.7% have one here.

SMILES | SKKanGAS inh | T cruzi inh | Beta apoptosis | Calb FLC | Mdm2-MdmX inh | CSC inhib | Mdm2-MdmX conf | Full FLuc ctr
O=C(N/N=C/c1cc(Br)cc(Cl)c1O)c1ccc2c(c1)OCO2 | 89.5* | 46.0 | 94.1* | 93.9* | 50.3* | 59.5 | 59.3* | 53.4*
O=S(=O)(c1ccccc1)c1ncc(C(F)(F)F)cc1Cl | -5.1 | -2.6 | x | -4.9 | 60.7* | x | 31.8 | x
O=C(CCc1ccc(S(=O)(=O)N2CCOCC2)cc1)Nc1c(F)cccc1F | x | x | -0.9 | x | 16.1 | -17.0 | x | x
O=C(/C=C/c1ccc(Cl)cc1)NC(=S)Nc1ccc(N2CCOCC2)c(Cl)c1 | 28.5 | -8.3 | -2.0 | 2.8 | 86.4* | 44.7 | 44.5* | 91.5*
COc1ccc(S(=O)(=O)N2CCCOC2CNC(=O)C(=O)NCCc2ccco2)cc1C (stereo not drawn) | 10.3 | -11.5 | -0.2 | 1.1 | 53.1* | 17.5 | 60.5* | 60.9*
COc1ccc(CCNC(=O)C2CCN(Cc3nc(-c4ccccc4C)oc3C)CC2)cc1OC | -6.8 | 27.0 | 3.3 | -11.0 | 25.1 | 9.9 | x | x
CC(=O)Nc1cccc(C(=O)/C=C/c2ccc[nH]2)c1 | 6.0 | -2.8 | 2.3 | -5.3 | -5.2 | 1.8 | x | x
COC(=O)C/C=C/[C@@H](C)[C@@H](/C=N/OCC[C@@H]1C=C[C@H](OC(C)=O)[C@@H](COC(C)=O)O1)NS(=O)(=O)c1ccc(C)cc1 | 15.3 | -12.0 | 1.6 | -7.1 | -14.5 | 4.9 | x | x
Cc1ccc(C(C)c2c(C)c([N+](=O)[O-])cc(C)c2[N+](=O)[O-])cn1 (stereo not drawn) | -1.2 | -4.5 | -12.1 | 12.6 | -4.3 | 31.3 | x | x
CN=C1S/C(=C\c2ccc(N3CCOCC3)cc2C)C(=O)N1C | 38.3 | 2.8 | -5.1 | -1.4 | 16.5 | 13.4 | x | x
Clc1cc(Br)ccc1OCCCNCc1ccccc1 | 8.8 | 37.4 | 6.7 | -6.8 | 55.2* | 36.9 | 10.6 | x
CN(C)c1ccc(/C=N/NC(=O)c2ccc3c(c2)OCCO3)cc1 | u | -9.8 | 0.2 | -1.8 | 8.5 | -1.1 | x | x
CCCNc1c(NS(=O)(=O)c2ccc(OC)c(OC)c2)c(=O)oc2ccccc12 | -7.6 | 12.1 | x | -2.9 | 12.5 | x | x | x
CN(C)CCNC(=O)/C(=C/c1ccc(-c2cccc(Cl)c2)o1)NC(=O)c1ccccc1 | -0.9 | 21.1 | 16.1 | -12.3 | 90.8* | 3.2 | 61.4* | 44.8*
COc1cc(-c2cc(C(=O)Nc3cccc(C(C)=O)c3)c3ccccc3n2)cc(OC)c1OC | 20.6 | 11.1 | x | 8.8 | 60.9* | 12.9 | 39.6 | 81.9*
CC(C)c1ccc(OCC(=O)NNC(=S)NC(=O)c2ccco2)c(Br)c1 | 116.7* | 8.6 | 10.6 | -7.0 | 50.4* | -0.9 | 42.8* | 71.1*
CCOC(=O)/C=c1\s/c(=C\c2ccc3cc(OC)ccc3c2)c(=O)n1CC(=O)NCc1ccc2c(c1)OCO2 | 2.6 | -19.4 | -1.4 | 10.5 | 79.4* | 9.3 | 13.8 | x
Cc1cc(C)c2nc(C)cc(Nc3ccc(C(=O)N(C)C)cc3)c2c1 | -2.9 | 21.5 | 0.7 | -2.2 | 44.2 | -0.8 | x | x
Cc1ccc(OCC(=O)NC2CCCC2)c(C)c1 | 4.0 | -3.9 | -6.0 | -14.9 | 0.4 | -2.1 | x | x
Cn1c(/C=C/c2ccc(Br)cc2)nc2ccccc2c1=O | 7.9 | 0.4 | 1.5 | x | -113.7 | 8.4 | x | x
Cc1cc(C(=O)Cn2nnc3ccccc3c2=O)c(C)n1-c1ccccc1F | 4.7 | 2.4 | 3.4 | 23.1 | 85.1* | 43.9 | 78.3* | 103.4*
CC1CCCN(c2ncnc3c2cnn3-c2ccccc2)C1 (stereo not drawn) | -6.6 | 5.9 | 6.2 | -5.5 | 52.4* | 42.8 | 52.5* | 192.0*
CCOC(=O)C(CC)n1cnc2c(nnn2-c2ccccc2)c1=O (stereo not drawn) | -5.4 | -17.5 | -5.4 | 2.2 | 5.9 | -8.4 | x | x
COc1ccc(-c2cc3c(=O)n(CC(=O)NCCCN4CCC(N5CCCCC5)CC4)nc(C)n3n2)cc1 | -0.5 | 55.8* | -12.2 | -1.7 | 98.7* | -15.7 | 100.2* | 46.4*
Cc1ccc2[nH]c(O)c(N=NC(N)=S)c2c1 | -9.1 | 9.1 | -1.3 | 6.4 | 10.4 | -9.6 | x | x
SMILES | SKKanGAS inh | T cruzi inh | Beta apoptosis | Calb FLC | Mdm2-MdmX inh | CSC inhib | Mdm2-MdmX conf | Full FLuc ctr
COc1ccc(/C(O)=C2/C(=O)C(=O)N(c3ccccn3)C2c2ccc(OC)cc2)cc1 (stereo not drawn) | -5.0 | -6.6 | x | 5.0 | 10.3 | x | x | x
CN(CCO)c1cc(Sc2nc3ccccc3s2)c2nonc2c1[N+](=O)[O-] | 67.3* | 46.0 | 55.9 | u | 96.6* | 103.4* | 97.2* | 1.9
COc1cccc(-c2nnc(NC(=O)C(C)C)o2)c1 | 5.6 | -2.7 | x | -4.6 | 18.1 | -7.4 | x | x
Oc1ccc2ccccc2c1/C=N/Nc1nnc(-c2ncc[nH]2)c2ccccc12 | 97.4* | 58.3* | 106.6* | 108.3* | 81.4* | 100.1* | 83.0* | 54.9*
O=C(NNc1ccccc1[N+](=O)[O-])Nc1ccc(Cl)c(Cl)c1 | 17.7 | 37.9 | -13.2 | -18.4 | 86.7* | -4.9 | 79.8* | 40.5*
O=C1CN(C(=O)c2ccccc2)c2ccccc2N1 | 4.0 | -13.2 | -6.9 | 5.0 | -7.4 | 8.7 | x | x
COc1ccc(/C=C2\SC(=S)N(CCCC(=O)Nc3ccc(O)cc3)C2=O)cc1 | 0.2 | 23.4 | 2.0 | 5.5 | 75.9* | 52.6 | 66.5* | 54.4*
O=C(Cn1nc(-c2nn(CC(=O)c3ccccc3)c3[n+]2CCCCC3)[n+]2c1CCCCC2)c1ccccc1 | 5.6 | 8.9 | -4.7 | -4.0 | 17.3 | -0.4 | x | x
O=C(C1CCCO1)N1CCN(C(=S)Nc2cccc(F)c2)CC1 (stereo not drawn) | -0.3 | -6.0 | -7.1 | 3.6 | -18.0 | 7.7 | x | x
CC(C)c1nnc(NC(=O)CC(=O)Nc2ccccc2C(=O)O)s1 | 5.4 | -16.0 | 0.1 | -10.9 | 67.0* | -7.1 | 47.1* | 73.6*
Cc1ccc(C(=O)N2CCN(c3ccccn3)CC2)cc1Cl | -2.3 | -7.8 | 0.9 | 13.5 | -2.5 | 1.2 | x | x
COc1ccc(C2CN=NC23CCc2ccccc2C3=O)cc1 (stereo not drawn) | -3.3 | -8.4 | 13.5 | 6.1 | 65.8* | 60.7 | 52.9* | 88.8*
N/C(=N\OC(=O)c1ccc2ccccc2c1)c1ccncc1 | -17.2 | -2.2 | -7.2 | 14.7 | -125.0 | -1.5 | x | x
COc1cc(NC(=O)c2cc3cccc(OC)c3o2)cc(C(=O)Nc2cccc(C(F)(F)F)c2)c1 | 7.0 | 19.4 | 24.2 | -3.0 | 58.9* | 35.9 | 56.3* | 41.0*
CC(CNS(=O)(=O)c1ccc(Cl)cc1)n1cncn1 (stereo not drawn) | -2.4 | 5.4 | -1.7 | -5.2 | 28.7 | -2.3 | x | x
